Experimental data: ChEMBL document CHEMBL5321226, “Structure-directed identification of pyridine-2-methylamine derivatives as MmpL3 inhibitors for use as antitubercular agents” (Eur J Med Chem, 2023)
Values after ≈ are worked out from the molar mass of the structure shown.

Experiments:
[1] = Cytotoxicity against African green monkey Vero cells assessed as reduction in cell viability incubated for 72 hrs by alamar blue staining based fluorescence microplate reader analysis; type: toxicity; conditions: African green monkey (Chlorocebus sabaeus)
How it was run: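 Vero cell cytotoxicity was read out by Alamar Blue (MABA) and expressed as IC50. Other details follow earlier reports.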

[2] = Metabolic stability in human liver microsomes assessed as half life and mesured upto 60 mins in presence of NADPH; type: ADME, Microsome; conditions: 1 h
How it was run: (§1)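 Compounds were incubated with human liver microsomes for 60 min, with or without NADPH cofactor. Substrate concentration after 60 min was normalized to the time-zero concentration to give % remaining. Half-life was derived from the incubations, and intrinsic clearance was calculated as CLint(mic) = 0.693/half-life/mg microsomal protein per mL.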

[3] = Metabolic stability in human liver microsomes assessed as parent compound remaining and mesured after 60 mins in presence of NADPH; type: ADME, Microsome; conditions: read-out: Stability; how it was run: as §1
[4] = Metabolic stability in human liver microsomes assessed as parent compound remaining and mesured after 60 mins in absence of NADPH; type: ADME, Microsome; conditions: 1 h
[5] = Metabolic stability in human liver microsomes assessed as intrinsic clearance and mesured upto 60 mins in presence of NADPH; type: ADME, Microsome; conditions: 1 h
[6] = target: Voltage-gated inwardly rectifying potassium channel KCNH2 (Homo sapiens, UniProt Q12809); assay: Inhibition of human ERG at 10 uM by patch-clamp electrophysiology assay; type: toxicity
How it was run: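 hERG K+ channel current was measured by manual patch-clamp electrophysiology with the test compound at 10 μM. […] The inhibition rate is the average of three individual measurements.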

[7] = test system: Mycobacterium tuberculosis; assay: Antimycobacterial activity against drug susceptible Mycobacterium tuberculosis V4207 assessed as bacterial growth inhibition incubated for 7 to 14 days by MABA assay; type: functional; conditions: time 7-14 day
[8] = Mycobacterium tuberculosis, V4207, read-out: MIC90

Voltage-gated inwardly rectifying potassium channel KCNH2, sequence (Q12809 whole entry): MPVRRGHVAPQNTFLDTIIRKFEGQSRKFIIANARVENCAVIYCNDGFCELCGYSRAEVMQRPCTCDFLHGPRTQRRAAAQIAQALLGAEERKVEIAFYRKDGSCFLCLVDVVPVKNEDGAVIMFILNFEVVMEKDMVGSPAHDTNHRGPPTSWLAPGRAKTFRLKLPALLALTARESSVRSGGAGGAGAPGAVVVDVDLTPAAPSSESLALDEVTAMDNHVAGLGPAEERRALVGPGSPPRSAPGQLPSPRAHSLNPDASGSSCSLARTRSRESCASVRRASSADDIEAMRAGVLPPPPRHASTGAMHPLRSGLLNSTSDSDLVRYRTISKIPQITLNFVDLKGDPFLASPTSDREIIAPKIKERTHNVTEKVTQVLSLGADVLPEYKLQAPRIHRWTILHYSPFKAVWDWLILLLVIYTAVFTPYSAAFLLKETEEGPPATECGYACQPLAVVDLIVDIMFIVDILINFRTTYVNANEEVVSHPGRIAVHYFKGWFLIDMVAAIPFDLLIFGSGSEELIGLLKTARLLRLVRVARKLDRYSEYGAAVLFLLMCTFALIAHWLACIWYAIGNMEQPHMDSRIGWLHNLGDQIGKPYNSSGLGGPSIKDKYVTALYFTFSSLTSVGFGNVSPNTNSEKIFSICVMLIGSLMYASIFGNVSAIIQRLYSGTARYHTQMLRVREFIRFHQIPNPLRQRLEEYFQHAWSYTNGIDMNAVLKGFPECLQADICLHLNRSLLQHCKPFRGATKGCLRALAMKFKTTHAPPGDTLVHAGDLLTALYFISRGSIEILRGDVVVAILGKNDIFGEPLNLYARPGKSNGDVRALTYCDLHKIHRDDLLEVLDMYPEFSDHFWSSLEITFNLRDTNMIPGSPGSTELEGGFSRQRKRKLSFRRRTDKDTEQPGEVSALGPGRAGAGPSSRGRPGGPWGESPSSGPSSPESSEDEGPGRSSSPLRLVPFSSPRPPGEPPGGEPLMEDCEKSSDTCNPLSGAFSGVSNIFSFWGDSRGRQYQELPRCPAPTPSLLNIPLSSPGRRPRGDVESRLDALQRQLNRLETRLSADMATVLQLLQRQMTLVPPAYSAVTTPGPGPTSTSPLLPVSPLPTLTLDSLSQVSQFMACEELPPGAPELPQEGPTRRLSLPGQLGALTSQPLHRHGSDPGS

**Q.** For CC(C)c1ccc(-c2cncc(CN3CC[Si](C)(C)CC3)c2)cc1, which IC50 at 72 h [1] is on record?
**A.** ≥ 32 µg/mL

**Q.** Which IC50 at 72 h [1] does the source give for CC(C)c1ccc(-c2ccnc(CN3CCC4(CC3)OCCCO4)c2)cc1 here?
**A.** ≥ 32 µg/mL

**Q.** With CC(C)c1ccc(-c2ccnc(CNC3CCCCCCC3)c2)cc1 as the compound, how does the IC50 at 72 h [1] read?
**A.** 16 µg/mL (≈ 47.5 µM)

**Q.** With c1ccc(-c2ccc(-c3ccnc(CN4CCC5(CCCCC5)CC4)c3)cc2)cc1 as the compound, how does the IC50 at 72 h [1] read?
**A.** ≥ 32 µg/mL

**Q.** With C[Si]1(C)CCN(Cc2cc(-c3ccc(C4CCCCC4)cc3)ccn2)CC1 as the compound, how does the IC50 at 72 h [1] read?
**A.** ≥ 32 µg/mL

**Q.** What does the source list for c1ccc(-c2ccc(-c3ccnc(CN4CCC5(CCCC5)CC4)c3)cc2)cc1?
**A.** t1/2 [2]: 49.5 min; remaining at 1 h [3]: 43.1%; Stability [4]: Stable; CLH [5]: 28 µL/min/mg; inhibition (INH) [6]: 52.7%; IC50 at 72 h [1]: 16 µg/mL (≈ 41.8 µM)

**Q.** With CC(C)Cc1ccc(-c2ccnc(CN3CC[Si](C)(C)CC3)c2)cc1 as the compound, how does the IC50 at 72 h [1] read?
**A.** ≥ 32 µg/mL

**Q.** Which results are given for c1cc(-c2ccc(-c3ccoc3)cc2)cc(CN2CCC3(CCCC3)CC2)n1?
**A.** t1/2 [2]: 1.8 min; remaining at 1 h [3]: 0.2%; Stability [4]: Stable; CLH [5]: 758 µL/min/mg

**Q.** Which IC50 at 72 h [1] does the source give for CC(C)Cc1ccc(-c2ccnc(CN3CCC(C)CC3)c2)cc1 here?
**A.** ≥ 32 µg/mL

**Q.** For CC(C)c1ccc(-c2ccnc(CNC3CCCCCC3)c2)cc1, which IC50 at 72 h [1] is on record?
**A.** 16 µg/mL (≈ 49.6 µM)

**Q.** For CC(C)c1ccc(-c2ccnc(CNC34CC5CC(CC(C5)C3)C4)c2)cc1, which IC50 at 72 h [1] is on record?
**A.** 16 µg/mL (≈ 44.4 µM)

**Q.** With CC(C)(C)c1ccc(-c2ccnc(CN3CC[Si](C)(C)CC3)c2)cc1 as the compound, how does the IC50 at 72 h [1] read?
**A.** 16 µg/mL (≈ 45.4 µM)

**Q.** Which IC50 at 72 h [1] does the source give for Cc1ccc(-c2ccc(-c3ccnc(CN4CCC5(CCCC5)CC4)c3)cc2)cc1 here?
**A.** ≥ 32 µg/mL

**Q.** Which results are given for CC(C)c1ccc(-c2ccnc(CN3CCC4(CCCC4)CC3)c2)cc1?
**A.** t1/2 [2]: 11.3 min; remaining at 1 h [3]: 1.5%; Stability [4]: Stable; CLH [5]: 122.9 µL/min/mg

**Q.** For Clc1ccc(-c2ccc(-c3ccnc(CN4CCC5(CCCC5)CC4)c3)cc2)cc1, which IC50 at 72 h [1] is on record?
**A.** ≥ 32 µg/mL

**Q.** For CC(C)c1ccc(-c2nc(CN3CC[Si](C)(C)CC3)co2)cc1, which IC50 at 72 h [1] is on record?
**A.** ≥ 32 µg/mL

**Q.** With CC(C)c1ccc(-c2ccnc(CNC3C4CC5CC(C4)CC3C5)c2)cc1 (stereo not drawn) as the compound, how does the IC50 at 72 h [1] read?
**A.** ≥ 32 µg/mL

**Q.** For CC(C)c1ccc(-c2ccnc(CN3CC[Si](C)(C)CC3)c2)cc1, which IC50 at 72 h [1] is on record?
**A.** ≥ 32 µg/mL

**Q.** Which IC50 at 72 h [1] does the source give for C[Si]1(C)CCN(Cc2cc(-c3ccc(-c4ccccc4)cc3)ccn2)CC1 here?
**A.** ≥ 32 µg/mL

**Q.** Which Stability [4] does the source give for O=C(O)Cc1ccccc1Nc1c(Cl)cccc1Cl [DICLOFENAC] here?
**A.** Stable

**Q.** Which MIC90 [7] does the source give for NNC(=O)c1ccncc1 [ISONIAZID] here?
**A.** 0.04 µg/mL (≈ 0.292 µM)

**Q.** Which MIC90 [7, 8] does the source give for NC[C@H]1O[C@H](O[C@H]2[C@H](O)[C@@H](O[C@H]3O[C@H](CO)[C@@H](O)[C@H](N)[C@H]3O)[C@H](N)C[C@@H]2N)[C@H](O)[C@@H](O)[C@@H]1O [KANAMYCIN] here?
**A.** 2 µg/mL (≈ 4.13 µM)

**Q.** For C[C@H]1COc2c(N3CCN(C)CC3)c(F)cc3c(=O)c(C(=O)O)cn1c23 [LEVOFLOXACIN ANHYDROUS], which MIC90 [7, 8] is on record?
**A.** 0.125 µg/mL (≈ 0.346 µM)

**Q.** With CC1COc2c(N3CCN(C)CC3)c(F)cc3c(=O)c(C(=O)O)cn1c23 (stereo not drawn) [OFLOXACIN] as the compound, how does the MIC90 [7, 8] read?
**A.** 0.5 µg/mL (≈ 1.38 µM)

**Q.** Which MIC90 [7, 8] does the source give for CO[C@H]1/C=C/O[C@@]2(C)Oc3c(C)c(O)c4c(O)c(c(/C=N/N5CCN(C)CC5)c(O)c4c3C2=O)NC(=O)/C(C)=C\C=C\[C@H](C)[C@H](O)[C@@H](C)[C@@H](O)[C@@H](C)[C@H](OC(C)=O)[C@@H]1C [RIFAMPIN] here?
**A.** 0.063 µg/mL (≈ 0.0766 µM)

**Q.** With C[C@]12CC[C@H]3[C@@H](CCC4=CC(=O)CC[C@@]43C)[C@@H]1CC[C@@H]2O [TESTOSTERONE] as the compound, how does the remaining at 1 h [3] read?
**A.** 3.9%

**Q.** What about the Stability [4] of the same compound?
**A.** Stable
